Screening data from PubChem BioAssay.
Rows were chosen to be rich in hits. Some 3.2% of all compounds tested hit in one or more screens of this group.
NR2E3 ag-1: agonists of human NR2E3 nuclear receptor. inhibition of corepressor binding, % at 3.98 µM. CHO-S Gal4-NCOR/VP16-NR2E3 two-hybrid, luciferase. AID 602229. actives 0.35% (n = 360,000). Q9Y5X4;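 active = inhibition above the mean of all tested compounds plus 3 SD, cut at about 70% in these data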;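 note: 0% = DMSO with NR2E3 transfected cells and 100% = cells lacking NR2E3 construct; higher means lower luciferase signal from less NR2E3 corepressor binding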
DAX1 inh-1: DAX1 (NR0B1) inhibition, primary screen | HEK293T StAR-luciferase reporter, SF-1/DAX-1 repression relief | inhibition, % at 6.8 µM | actives 1.1% (n = 370,000) | AID 652010;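 active = inhibition above the mean over all tested compounds plus 3 SD, cut at about 3.6% in these data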;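 note: 0% = DAX-1 cells with DMSO and 100% = cells lacking DAX-1 with DMSO; higher inhibition means more luminescence from relief of DAX-1 repression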
JMJD2C inh: blocks human GASC-1 demethylase activity; actives 0.069% (n = 330,000); AID 2099; GST-JMJD2C(1-420) H3K9me3 demethylation, DELFIA europium; Q9H3R0; inhibition, % at 2.35 µM;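 active = more than half of a compound's replicate wells show inhibition beyond 50%, single wells judged on their own value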;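 note: signal counts dimethyl H3K9 product captured on neutravidin plate; 0% = median of DMSO wells and 100% = 0.3 times that DMSO median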
Target sequence (Q9H3R0 1-420 limits assumed): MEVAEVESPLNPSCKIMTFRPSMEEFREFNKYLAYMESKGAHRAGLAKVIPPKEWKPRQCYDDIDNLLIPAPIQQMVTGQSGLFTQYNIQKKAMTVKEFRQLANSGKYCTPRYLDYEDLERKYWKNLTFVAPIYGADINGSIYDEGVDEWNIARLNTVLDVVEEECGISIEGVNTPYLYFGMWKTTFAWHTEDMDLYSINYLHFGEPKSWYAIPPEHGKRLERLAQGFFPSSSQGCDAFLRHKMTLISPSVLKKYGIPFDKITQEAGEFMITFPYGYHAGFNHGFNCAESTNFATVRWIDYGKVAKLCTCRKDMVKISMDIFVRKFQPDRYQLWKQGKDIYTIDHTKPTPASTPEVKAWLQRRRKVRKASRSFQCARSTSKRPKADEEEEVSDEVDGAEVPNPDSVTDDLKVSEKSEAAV
SMARCA2 activ: increases SMARCA2 function in MMTV reporter cells. MG213 cells, MMTV-luciferase reporter, dexamethasone, overnight. activation, % at 9.1 µM. actives 1% (n = 370,000); in the data active = activation above about 7.8%;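 note: 0% = vehicle wells and 100% = reference activator wells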
NR2E3 ag-2: agonists of human nuclear receptor NR2E3. Q9Y5X4. GST-NR2E3/biotin-RetCOR TR-FRET, 1536-well. inhibition of corepressor binding, % at 4.78 µM. actives 0.12% (n = 320,000). AID 2300;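 active = percent inhibition above the cutoff of mean plus 3 SD of all tested compounds, set per screening campaign, cut at about 20% in these data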;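 note: 0% = DMSO wells and 100% = biotin wells as full block of FRET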
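System: GST-tagged NR2E3 plus biotinylated RetCOR corepressor; Amount: 1.35 nM GST-tagged NR2E3 final; Dosing: single nominal compound dose of 4.8 µM; Schedule: 5 h incubation at 4 °C; Technique: TR-FRET with europium anti-GST and streptavidin-D2, 340 nm excitation; Controls: biotin wells as high control, 0.6% DMSO wells as low control.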
DAX1 inh-2: inhibits human nuclear receptor DAX1 | HEK293 Gal4-DAX1 luciferase reporter, luminescence | inhibition, % at 6.75 µM | P51843 | actives 0.99% (n = 340,000);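 active = inhibition above the mean over all tested compounds plus 3 SD, cut at about 4.2% in these data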;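 note: 0% = DAX1-transfected cells with DMSO and 100% = empty-vector control cells with DMSO; inhibition shows as a rise in luminescence from relieved DAX1 repression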
Target sequence (P51843 207-470 limits assumed): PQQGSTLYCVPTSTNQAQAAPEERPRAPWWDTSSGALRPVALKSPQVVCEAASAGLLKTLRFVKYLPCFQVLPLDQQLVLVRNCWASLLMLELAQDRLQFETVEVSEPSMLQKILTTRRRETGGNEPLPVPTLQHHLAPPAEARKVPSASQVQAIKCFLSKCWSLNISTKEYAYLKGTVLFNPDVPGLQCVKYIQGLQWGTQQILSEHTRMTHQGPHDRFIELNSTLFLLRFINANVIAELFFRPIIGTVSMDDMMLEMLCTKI
Starred values were filed as active, the others as inactive; / = no result shown.

SMILES | NR2E3 ag-1 | DAX1 inh-1 | JMJD2C inh | SMARCA2 activ | NR2E3 ag-2 | DAX1 inh-2
O=C(C(c1ccccc1)N1CCOCC1)N1CCOCC1 (stereo not drawn) | -1 | 0 | -7 | 3 | -5 | 0
O=C(Cc1ccc([N+](=O)[O-])cc1)Nc1nccs1 | 19 | 0 | 11 | -2 | 0 | 7.2*
COC(=O)CC1(c2ccc(OC)cc2)C(=O)c2ccccc2C1=O | 0 | 0 | 5 | 1 | 2 | 7.1*
CC(C)c1ccc(OCC(=O)NC2=NCCS2)cc1 | -16 | 3.7* | -6 | 5 | 4 | 1
COc1ccc(S[C@]2(C(=O)N3CCN(c4ncccn4)CC3)CC(=O)N(C(=O)C3CC3)[C@@H]2c2ccc(OC)cc2)cc1 | / | -1 | / | -1 | / | /
Cc1ccc(-n2nc3cc(C)c(N)cc3n2)cc1 | -200 | 3.9* | 11 | 2 | 2 | 3
CC(=O)c1cc(-c2ccc([N+](=O)[O-])cc2)c(=O)n2c1CCC2 | / | -1 | / | -1 | / | /
Cc1cccc(NC(=O)CSc2ncnc3sc4c(c23)CCCC4)c1 | / | 0 | / | 0 | / | /
CSc1ncnc2c1ccn2CC(=O)Nc1ccc(C)c(C)c1 | -15 | -1 | -8 | 1 | 3 | 1
CCC(=O)Nc1cccc(NC(=S)NC(=O)c2ccc(C)cc2)c1 | -41 | 3.8* | 1 | -1 | 3 | 4.8*
O=S(=O)(NCC1NCCc2ccccc21)c1ccccc1 (stereo not drawn) | -42 | 0 | -1 | 2 | -2 | 8.3*
C=CCOC(=O)/C(=C/c1cccc2ccccc12)NC(=O)c1ccccc1 | -163 | 0 | 5 | 3 | 7 | 4.3*
CC(=O)Nc1ccc(NC(=O)c2nc(S(=O)(=O)Cc3cccc(C)c3)ncc2Cl)cc1 | 11 | 4.0* | 2 | -8 | -1 | 0
COc1ccc(C(=O)OCC(=O)NC(C)(C)C)cc1[N+](=O)[O-] | -3 | -1 | -2 | -1 | 4 | -1
COC(=O)C12C=C3CC(c4ccc(OC)cc4)=C3C(=O)N1Cc1[nH]c3ccccc3c1C2 (stereo not drawn) | / | -1 | / | -3 | / | /
O=c1[nH]c2ccc(S(=O)(=O)N3CCCC3)cc2o1 | / | 1 | / | 5 | / | /
Nc1nc(-c2ccccc2)[nH]c(=O)c1N=O | -29 | -1 | -2 | -3 | -9 | 4.2*
CN(C)c1ccc(CN(C(=O)c2cc3ccccc3oc2=O)C2CCS(=O)(=O)C2)cc1 (stereo not drawn) | -5 | 5.2* | -8 | 5 | -3 | 1
O=C(CSc1nnnn1-c1ccccc1)Nc1ccc(Cl)cc1 | -19 | 0 | 3 | 0 | 0 | -1
CC(=O)NC(CC(=O)OCC(=O)c1cc(C)ccc1C)c1ccccc1 (stereo not drawn) | 1 | 4.3* | 7 | 5 | / | 0
COc1ccc(CCNC(=O)c2ccc3c(c2)ncn3C2CCCCC2)cc1 | / | -1 | / | 0 | / | /
COCc1nnc(NS(=O)(=O)c2ccc(C)cc2)s1 | -18 | 0 | 10 | -3 | -1 | 4.4*
COc1cc(C(=O)NC2CCN(C)CC2)ccc1Nc1ncc2c(n1)N(Cc1ccccc1)CCC(=O)N2C | -23 | 1 | / | -1 | / | 7.8*
CCCCCCCCN1[C@@H](CC(=O)OC)c2cc(F)ccc2S1(=O)=O | 6 | -1 | -12 | 0 | 3 | 0
CCN(CC)c1nc(C)nc2c1nnn2Cc1ccccc1 | / | 0 | / | -3 | / | /
SMILES | NR2E3 ag-1 | DAX1 inh-1 | JMJD2C inh | SMARCA2 activ | NR2E3 ag-2 | DAX1 inh-2
C[C@@H]1OCN(C)[C@H]2C[C@H]3c4[nH]c5cccc(-c6ccc7c(c6)OCO7)c5c4CCN3C[C@@H]12 | / | -1 | / | -2 | / | /
Cc1ccccc1OC(=O)C1C(c2ccccc2)C(C(=O)O)C1c1ccccc1 (stereo not drawn) | -9 | 0 | -10 | -4 | -3 | 5.0*
COC(=O)C1CN(Cc2ccc(F)cc2)CCS(=O)(=O)N1Cc1ccc(C(F)(F)F)cc1 (stereo not drawn) | / | -1 | / | -1 | / | /
O=[N+]([O-])c1ccc(NCc2ccncc2)cc1 | -3 | -1 | -9 | -4 | 0 | 4.6*
CCC(c1nnnn1-c1c(C)cccc1C)N1CCN(c2cccc(C(F)(F)F)n2)CC1 (stereo not drawn) | 0 | 0 | / | -2 | / | /
O=S(=O)(NCC(c1ccco1)N1CCc2ccccc2C1)c1ccc(Br)cc1 (stereo not drawn) | -15 | 3.7* | 86 | -1 | -3 | 0
CN(C)S(=O)(=O)c1cc(NC2CC(=O)N(c3ccc(F)cc3)C2=O)ccc1Cl (stereo not drawn) | -8 | 0 | 6 | -1 | 2 | 10*
CCCCOCCCNC(=O)C[C@@H]1C(=O)N2CCCC3=C2[C@@]1(C(=O)OCC)CCC3 | / | 1 | / | -2 | / | /
O=C(Nc1ccc(N=Nc2ccccc2)cc1)c1ccc(Cl)cc1Cl | -17 | 1 | 11 | -2 | 2 | 0
O=C(N=Nc1c(O)[nH]c2ccccc12)c1cccs1 | -111 | 4.4* | 3 | 3 | -2 | 2
CC(C)CN(C(=O)Cn1ccccc1=O)C1CCS(=O)(=O)C1 (stereo not drawn) | -14 | 1 | -2 | -3 | 3 | 0
O=C(NCc1ccc(F)cc1)c1ccc2c(=O)n3c(nc2c1)CCCCC3 | 5 | -1 | -8 | -1 | -3 | 5.0*
C=CCN1[C@H](Cc2ccccc2)COc2cc(F)ccc2S1(=O)=O | / | -1 | / | -1 | / | /
O=C(NC(=S)Nc1ccc(Cl)cn1)c1cccs1 | -53 | 2 | 5 | 2 | 4 | 5.5*
CC(=O)Nc1cc(C)c2nc(NC(C)=O)sc2c1 | -25 | 1 | 28 | 4 | -2 | 8.3*
CCC(CO)Nc1cccc2c1S(=O)(=O)N(Cc1cn(Cc3cccc(F)c3)nn1)Cc1ccccc1O2 (stereo not drawn) | / | 1 | / | -3 | / | /
Cc1ccccc1C(=O)n1ccc2ccc(-c3ccc4ccn(Cc5ccccc5)c4c3)cc21 | / | -2 | / | -1 | / | /
C=CCN1C(=O)[C@H](CC(=O)NCc2ccc(C)o2)[C@@]2(C(=O)OCC)CCCC=C12 | / | -1 | / | -1 | / | /
Cc1cc(C(=O)COC(=O)c2ccc(NC(=O)CC#N)cc2)c(C)n1C1CC1 | 2 | 3 | / | 4 | / | 0
O=C(NC1=NCCS1)c1ccc(Cl)c(Cl)c1 | -60 | 3 | -7 | 6 | 2 | 5.4*
O=C(Nc1ccc(N2CCN(C(=O)c3ccccc3)CC2)cc1)c1ccc([N+](=O)[O-])o1 | 34 | -4 | 2 | -5 | / | -2
Cc1[nH]c(-c2ccccn2)nc(=S)c1Cl | 7 | 1 | 2 | -3 | -2 | 3
Cc1cc2oc(C(=O)N(Cc3ccccc3)c3ccccn3)cc(=O)c2cc1Cl | -20 | 0 | -4 | -4 | 0 | /
Cc1c(CC(=O)Nc2ccc(Cl)cc2)sc2ccc(Cl)cc12 | 4 | 0 | 28 | -2 | -1 | 6.4*
COc1ccc(-n2c(SCC(=O)Nc3cccc4ccccc34)nnc2-c2ccco2)cc1 | / | -1 | / | 1 | / | /
